# Laboratory results as given in ChEMBL document CHEMBL2016492, “Design and synthesis of carbamate and thiocarbamate derivatives and their inhibitory activities of NO production in LPS activated macrophages” (Bioorg Med Chem Lett, 2012).
# Activity calls are given as the source filed them. No cut-off for these calls is given here.
# Tests used:
# [1] = test system: RAW264.7; assay: Inhibition of LPS-induced NO production in mouse RAW264.7 cells at 20 uM after 20 hrs by Griess method; format: functional; settings: RAW264.7, 20 h
# How it was run: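 Same nitrite read-out in RAW 264.7 cells: 1% FBS medium, LPS 1 μg/mL with compound at 20 μM for 20 h. Griess reagent, 570 nm, nitrite standard curve. Percent inhibition relative to LPS-only control, n = 3.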
# [2] = test system: RAW264.7; assay: Inhibition of LPS-induced NO production in mouse RAW264.7 cells after 20 hrs by Griess method; format: functional, cell-based; settings: RAW264.7, 20 h
# How it was run: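 RAW 264.7 cells in 10% FBS-DMEM plated at 1 × 10⁵ cells/mL for 24 h, then switched to 1% FBS medium. Incubated 20 h with LPS (1 μg/mL) ± compounds. Nitrite in supernatant measured with Griess reagent, 10 min at room temperature, absorbance 570 nm, sodium nitrite standard curve. IC50 taken from dose–response curve; mean ± SD of three experiments.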
# [3] = biological target: Transcription factor p65 (Mus musculus) (UniProt Q04207); assay: Inhibition of NF-kB p65 nuclear translocation in LPS-stimulated mouse RAW264.7 cells at 20 uM treated 30 mins before LPS challenge measured after 15 mins by Western blot analysis
# Sequence of Transcription factor p65 (Mus musculus) (Q04207 whole entry): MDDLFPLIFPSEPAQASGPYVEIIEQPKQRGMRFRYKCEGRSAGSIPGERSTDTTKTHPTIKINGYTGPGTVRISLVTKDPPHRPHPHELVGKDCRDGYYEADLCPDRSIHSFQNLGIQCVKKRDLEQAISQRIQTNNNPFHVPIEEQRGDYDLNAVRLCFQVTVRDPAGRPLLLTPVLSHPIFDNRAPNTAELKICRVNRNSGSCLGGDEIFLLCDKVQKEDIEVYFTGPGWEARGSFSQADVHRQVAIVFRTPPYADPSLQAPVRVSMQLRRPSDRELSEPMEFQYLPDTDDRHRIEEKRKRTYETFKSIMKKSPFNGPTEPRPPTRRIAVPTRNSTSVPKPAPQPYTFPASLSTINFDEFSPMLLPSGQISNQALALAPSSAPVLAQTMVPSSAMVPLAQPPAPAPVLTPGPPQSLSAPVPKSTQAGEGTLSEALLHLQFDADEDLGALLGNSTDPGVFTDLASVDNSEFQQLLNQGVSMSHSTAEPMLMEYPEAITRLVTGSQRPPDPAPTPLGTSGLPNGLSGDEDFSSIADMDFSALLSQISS
# [4] = biological target: Transcription factor p65 (Mus musculus) (UniProt Q04207); assay: Inhibition of NF-kB p65 nuclear translocation in LPS-stimulated mouse RAW264.7 cells at 5 uM treated 30 mins before LPS challenge measured after 15 mins by Western blot analysis
# [5] = test system: RAW264.7; assay: Inhibition of LPS-induced iNOS mRNA expression in mouse RAW264.7 cells at 5 uM after 6 hrs by RT-PCR analysis; format: functional, cell-based
# How it was run: (§1)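 RAW 264.7 cells at 8 × 10⁵ per 60 mm dish stimulated 6 h with LPS (1 μg/mL) plus compound at 5 or 20 μM. Total RNA extracted; iNOS mRNA measured by RT-PCR with β-actin as internal control. PCR run 25 cycles (94 °C 30 s, 55 °C 30 s, 72 °C 30 s); products run on 2% agarose gel. Representative of three independent experiments.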
# [6] = test system: RAW264.7; assay: Inhibition of LPS-induced iNOS mRNA expression in mouse RAW264.7 cells at 20 uM after 6 hrs by RT-PCR analysis; format: functional, cell-based; how it was run: as §1
# [7] = test system: RAW264.7; assay: Inhibition of LPS-induced iNOS protein expression in mouse RAW264.7 cells at 20 uM after 20 hrs by Western blot analysis; format: functional, cell-based
# How it was run: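 RAW 264.7 cells at 8 × 10⁵ per 60 mm dish treated 20 h with LPS (1 μg/mL) and compound (5, 20 μM). Cells washed and lysed; 20 μg lysate protein run on 8% SDS-PAGE, transferred to PVDF. Probed with anti-iNOS and anti-β-actin (internal control); ECL detection. Representative of three independent experiments.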
# [8] = test system: RAW264.7; assay: Inhibition of LPS-induced NO production in mouse RAW264.7 cells at 100 uM after 20 hrs by Griess method; format: functional; settings: RAW264.7, 20 h
smiles,measurement,setting,value
CCNC(=S)Oc1ccc(OCCn2c3ccccc3c3ccccc32)cc1,inhibition at 20 µM,[1],10%
CC(C)OC(=S)Nc1ccc(OCCn2c3ccccc3c3ccccc32)cc1,inhibition at 20 µM,[1],20%
CCOC(=O)CNC(=O)Oc1ccc(OCCn2c3ccccc3c3ccccc32)cc1,inhibition at 20 µM,[1],35%
CCOC(=O)CNC(=S)Oc1ccc(OCCn2c3ccccc3c3ccccc32)cc1,IC50,[2],6.5 µM
same,inhibition,[3],Active
same,inhibition,[4],Active
same,inhibition at 20 µM,[1],73%
same,inhibition,[5],Active
same,inhibition,[6],Active
same,inhibition,[7],Active
O=C(Nc1ccc(OCCn2c3ccccc3c3ccccc32)cc1)Oc1ccc([N+](=O)[O-])cc1,inhibition at 20 µM,[1],22%
CCSC(=O)Nc1ccc(OCCn2c3ccccc3c3ccccc32)cc1,inhibition at 20 µM,[1],26%
COC(=S)Nc1ccc(OCCn2c3ccccc3c3ccccc32)cc1,IC50,[2],12 µM
same,inhibition,[3],Active
same,inhibition,[4],Active
same,inhibition at 20 µM,[1],60%
same,inhibition,[6],Active
same,inhibition,[7],Active
COC(=O)CNC(=O)Oc1ccc(OCCn2c3ccccc3c3ccccc32)cc1,inhibition at 20 µM,[1],33%
S=C(Nc1ccc(OCCn2c3ccccc3c3ccccc32)cc1)OCc1ccccc1,inhibition at 20 µM,[1],18%
CCNC(=O)Oc1ccc(OCCn2c3ccccc3c3ccccc32)cc1,inhibition at 20 µM,[1],10%
CSC(=O)Nc1ccc(OCCn2c3ccccc3c3ccccc32)cc1,inhibition at 20 µM,[1],44%
N=C(N)NN [PIMAGEDINE],inhibition at 100 µM,[8],74%
